# From ChEMBL document CHEMBL1124107, “Antihypertensive thiadiazoles. 1. Synthesis of some 2-aryl-5-hydrazino-1,3,4-thiadiazoles with vasodilator activity” (1988)
# Activity calls are given as the source filed them. The rule behind the calls is not given here.
# Experiments:
# Rattus norvegicus [1] = assay: Maximum percentage reduction in mean blood pressure in metacorticoid (DOCA) hypertensive rats at a standard oral dose of 100 mg/kg; format: functional
# How it was run: (§1)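 DOCA hypertensive rats, n = 3-5. Food removed 18 h before oral dosing; ip injections given to unstarved animals. Blood pressure recorded by pressure transducer under minimal restraint, twice before dosing with drug or isotonic saline vehicle, then at 1, 2, 3, 5 and 22 h. MABP taken as diastolic plus one-third pulse pressure.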
# Rattus norvegicus [2] = assay: Increase in diastolic blood pressure for 0.1 ug/kg intravenous dosing of noradrenaline in pithed rats; format: functional, Artery
# How it was run: (§2)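 Male rats (200-300 g) pretreated ip with drug or isotonic saline, groups of five, 1 or 2 h before pithing. Halothane anesthesia, tracheal cannulation, CNS destroyed via left orbit and spinal cord, artificial respiration with room air at 50 strokes/min. Pressor responses to iv noradrenaline (0.1-1.0 ug/kg), iv angiotensin (0.03-0.3 ug/kg), or whole sympathetic outflow stimulation.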
# Rattus norvegicus [3] = assay: Increase in diastolic blood pressure for 0.1 ug/kg intravenous dosing of angiotensin in pithed rats; format: functional, Artery; how it was run: as §2
# Rattus norvegicus [4] = assay: Increase in diastolic blood pressure for 0.3 ug/kg intravenous dosing of noradrenaline in pithed rats; format: functional, Artery; how it was run: as §2
# Rattus norvegicus [5] = assay: Increase in diastolic blood pressure for 0.3 ug/kg intravenous dosing of angiotensin in pithed rats; format: functional, Artery; how it was run: as §2
# Rattus norvegicus [6] = assay: Increase in diastolic blood pressure for 1.0 ug/kg intravenous dosing of noradrenaline in pithed rats; format: functional, Artery; how it was run: as §2
# Rattus norvegicus [7] = organism: Rattus norvegicus; assay: Increase in diastolic blood pressure for 1 Htz electrical stimulation in the pithed rats; format: functional, Artery; how it was run: as §2
# Rattus norvegicus [8] = organism: Rattus norvegicus; assay: Increase in diastolic blood pressure for 3 Htz electrical stimulation in the pithed rats; format: functional, Artery; how it was run: as §2
# Rattus norvegicus [9] = assay: Increase in diastolic blood pressure for 0.03 ug/kg intravenous dosing of angiotensin in pithed rats; format: functional, Artery; how it was run: as §2
# Rattus norvegicus [10] = organism: Rattus norvegicus; assay: Increase in diastolic blood pressure for 6 Htz electrical stimulation in the pithed rats; format: functional, Artery; how it was run: as §2
# Rattus norvegicus [11] = assay: Maximum percentage reduction in mean blood pressure and heart rate in metacorticoid (DOCA) hypertensive rats at a standard oral dose of 100 mg/kg; IA = Inactive, Maximum percentage fall in MABP <10%; format: functional, organism-based; set-up: dose 100 mg/kg; how it was run: as §1
# Rattus norvegicus [12] = assay: Maximum percentage reduction in mean blood pressure in metacorticoid (DOCA) hypertensive rats at a standard oral dose of 50 mg/kg; format: functional; how it was run: as §1
# Rattus norvegicus [13] = assay: Maximum percentage reduction in mean blood pressure in metacorticoid (DOCA) hypertensive rats at standard intraperitoneal dose of 100 mg/kg; format: functional; conditions: route oral, in the assay text read “oral” for “intraperitoneal”; how it was run: as §1
# Rattus norvegicus [14] = assay: Maximum percentage reduction in mean blood pressure and heart rate in metacorticoid (DOCA) hypertensive rats at a standard intraperitoneal dose of 100 mg/kg; format: functional; conditions: route oral, in the assay text read “oral” for “intraperitoneal”; how it was run: as §1
Structure (SMILES),Reduction (Rattus norvegicus [1]),other results
Cl.NNc1nnc(-c2ccccn2)s1,21%,–
Cl.NNc1nnc(-c2cccc(O)c2)s1,16%,–
Cc1cccc(-c2nnc(NN)s2)c1.Cl,29%,–
Cl.NNc1nnc(-c2ccc(Cl)c(Cl)c2)s1,17%,–
NNc1nncc2ccccc12 [HYDRALAZINE],–,Increase in blood pressure (Rattus norvegicus [2]): 8 mmHg; Increase in blood pressure (Rattus norvegicus [3]): 21 mmHg; Increase in blood pressure (Rattus norvegicus [4]): 15 mmHg; Increase in blood pressure (Rattus norvegicus [5]): 38 mmHg; Increase in blood pressure (Rattus norvegicus [6]): 28 mmHg; Increase in blood pressure (Rattus norvegicus [7]): 28 mmHg; Increase in blood pressure (Rattus norvegicus [8]): 42 mmHg; Increase in blood pressure (Rattus norvegicus [9]): 8 mmHg; Increase in blood pressure (Rattus norvegicus [10]): 54 mmHg
COc1cccc(-c2nnc(NN)s2)c1.Cl,18%,–
Cc1ccc(F)cc1-c1nnc(NN)s1.Cl,63%,–
Cl.NNc1nnc(-c2cccc(Cl)c2)s1,20%,–
CCCCCCOc1ccccc1-c1nnc(NN)s1,–,Reduction (Rattus norvegicus [11]): inactive
Cl.NNc1nnc(-c2ccccc2C(F)(F)F)s1,49%,Reduction (Rattus norvegicus [12]): 33%
NNc1nnc(-c2c(Cl)cccc2Cl)s1,50%,–
Cl.NNc1nnc(-c2cccc3ccccc23)s1,26%,–
Cc1cc(C)cc(-c2nnc(NN)s2)c1.Cl,18%,–
CCC[S+]([O-])c1ccccc1-c1nnc(NN)s1.Cl (centres undefined),48%,–
Cl.NNc1nnc(-c2ccccc2Br)s1,48%,–
Cl.NNc1nnc(-c2ccccc2I)s1,58%,Reduction (Rattus norvegicus [12]): 24%
Cc1ccc(-c2nnc(NN)s2)c(C)c1.Cl,61%,–
Cc1ccc(-c2nnc(NN)s2)cc1.Cl,28%,–
Cl.NNc1nnc(-c2ccc(Cl)cc2)s1,–,Reduction (Rattus norvegicus [13]): 28%
Cl.NNc1nnc(-c2ccsc2)s1,33%,–
CC(C)(C)c1ccccc1-c1nnc(NN)s1,58%,–
Cc1ccc(C)c(-c2nnc(NN)s2)c1.Cl,50%,–
COc1ccc(-c2nnc(NN)s2)cc1OC.Cl,–,Reduction (Rattus norvegicus [14]): 24%
Cl.NNc1nnc(-c2ccccc2)s1,42%,–
